Test [1] deals with T1, Parkinson disease protein 7 (Homo sapiens) (UniProt Q99497).
T1 sequence (whole entry): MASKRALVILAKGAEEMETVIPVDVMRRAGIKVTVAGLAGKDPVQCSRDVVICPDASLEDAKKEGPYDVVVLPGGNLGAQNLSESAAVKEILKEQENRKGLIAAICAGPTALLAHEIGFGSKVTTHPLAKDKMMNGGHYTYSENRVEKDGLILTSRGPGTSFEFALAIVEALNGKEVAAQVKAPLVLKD
The experiment in a line: Binding affinity to PARK7 in human HEK293T cells at 0.5 to 1 uM incubated for 1 hr by western blot analysis. The format is cell-based. Particulars: dose 0.5-1 µM.

Test [2] deals with T1, Parkinson disease protein 7 (Homo sapiens). In words: Binding affinity to N-terminal GST-tagged human recombinant PARK7 expressed in Escherichia coli BL21(DE3)Rosetta2 cells at 1 uM measured after 1 hr by coomassie staining based analysis. An outline of the steps:
(§1)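 Purified recombinant PARK7 (GST-tagged in E. coli BL21(DE3) Rosetta2, tag removed by 3C protease, then gel filtration), 1 μM final. Incubated with probe at 0, 0.1, 0.5, 1, 2, 5 or 10 μM for 1 h at 37 °C in 50 mM Tris-HCl, 150 mM NaCl, 2 mM TCEP, pH 7.5. Stopped with LDS sample buffer, run on SDS-PAGE, read by fluorescence scan, then Coomassie stain.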

Test [3] shares this target. In words: Binding affinity to PARK7 in UCHL1 knockdown human HEK293T cells at 1 uM incubated for 1 hr by fluorescence scanning based analysis. The format is cell-based. An outline of the steps: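 HEK293T cells were siRNA-transfected with Dharmafect 1 and cultured 3 days, then lysed in Triton X-100/TCEP Tris buffer (pH 7.5) with protease inhibitors. Lysate labelled with probe at 1 μM final for 1 h at 37 °C. Read by SDS-PAGE Cy5 fluorescence scan (635/655 nm), then immunoblot for UCHL1/PARK7 with actin as loading control.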

Test [4] shares this target. The experiment in a line: Binding affinity to N-terminal GST-tagged human recombinant PARK7 expressed in Escherichia coli BL21(DE3)Rosetta2 cells at 1 uM measured after 1 hr by fluorescence scanning analysis. An outline of the steps: as §1
For test [5] the target is unchanged. In words: Binding affinity to N-terminal GST-tagged human recombinant PARK7 expressed in Escherichia coli BL21(DE3)Rosetta2 cells at 2 uM measured after 1 hr by fluorescence scanning analysis. An outline of the steps:
as §1

Test [6] shares this target. In words: Binding affinity to PARK7 in human HEK293T cells at 1 uM incubated for 1 hr by fluorescence scanning based analysis. The format is cell-based.
For test [7] the target is unchanged. In words: Binding affinity to N-terminal GST-tagged human recombinant PARK7 expressed in Escherichia coli BL21(DE3)Rosetta2 cells at 2 uM measured after 1 hr by coomassie staining based analysis. A digest of the protocol: as §1
The target is the same in test [8]. In words: Binding affinity to PARK7 in human HEK293T cells at 0.5 uM incubated for 1 hr by fluorescence scanning based analysis. The format is cell-based.
Test [9] deals with Ubiquitin carboxyl-terminal hydrolase isozyme L1 (Homo sapiens) (UniProt P09936). The experiment in a line: Inhibition of UCHL1 (unknown origin) using SRK59 as fluorescent probe at 2 uM preincubated for 1 hr followed by SRK59 addition for 30 mins by Gel-based competition assay. Particulars: time 90.0 min. A digest of the protocol: (§2)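 Recombinant PARK7 and UCHL1 (1 μM each, mixed) or PARK7 alone, in 50 mM Tris-HCl, 150 mM NaCl, 2 mM TCEP, pH 7.5. Treated with compound at 2 μM or a serial dilution for 1 h at 37 °C. Then 8RK59 probe (2 μM final) added for 30 min at 37 °C. Run on SDS-PAGE; remaining labelling read by fluorescence scan.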

Test [10] shares this target. In words: Inhibition of UCHL1 in human HEK293T cells assessed as reduction in Rho-Ub-PA-labelled UCHL1 band intensity at 5 uM incubated for 1 hr followed by incubation with Rho-Ub-PA for 30 mins by fluorescence scanning based analysis. The format is cell-based. Particulars: time 90.0 min.
Test [11] concerns the target T1, Parkinson disease protein 7 (Homo sapiens). The experiment in a line: Inhibition of N-terminal GST-tagged human recombinant PARK7 expressed in Escherichia coli BL21(DE3)Rosetta2 cells using SRK59 as fluorescent probe at 2 uM preincubated for 1 hr followed by SRK59 addition for 30 mins by Gel-based competition assay. Conditions: time 90.0 min. A digest of the protocol: as §2

For test [12], the target named is Ubiquitin carboxyl-terminal hydrolase isozyme L1 (Homo sapiens) (UniProt P09936). In words: Inhibition of UCHL1 (unknown origin) using SRK59 as fluorescent probe at 20 uM preincubated for 1 hr followed by SRK59 addition for 30 mins by Gel-based competition assay. Conditions: time 90.0 min. An outline of the steps:
as §2

In test [13] the target is T1, Parkinson disease protein 7 (Homo sapiens). The experiment in a line: Inhibition of N-terminal GST-tagged human recombinant PARK7 expressed in Escherichia coli BL21(DE3)Rosetta2 cells using SRK59 as fluorescent probe at 1 to 2 uM preincubated for 1 hr followed by SRK59 addition for 30 mins by Gel-based competition assay. Particulars: dose 1-2 µM, time 90.0 min. An outline of the steps: as §2

For test [14] the target is unchanged. The experiment in a line: Inhibition of PARK7 in human HEK293T cells assessed as reduction in JQ-92 labelled PARK7 band intensity incubated for 1 hr followed by incubation with JQ-92 for 30 mins by fluorescence scanning based analysis. The class given is cell-based. Particulars: dose 0.1-20 µM, time 90.0 min, DDE = dose-dependent effect.
For test [15] the target is unchanged. The experiment in a line: Inhibition of N-terminal GST-tagged human recombinant PARK7 expressed in Escherichia coli BL21(DE3)Rosetta2 cells using SRK59 as fluorescent probe at 0.5 uM preincubated for 1 hr followed by SRK59 addition for 30 mins by Gel-based competition assay. Particulars: time 90.0 min. An outline of the steps:
as §2

Test [16] has the same target. In words: Binding affinity to N-terminal GST-tagged human recombinant PARK7 expressed in Escherichia coli BL21(DE3)Rosetta2 cells at 5 uM measured after 1 hr by fluorescence scanning analysis. A digest of the protocol: as §1
Test [17] has the same target. The experiment in a line: Binding affinity to N-terminal GST-tagged human recombinant PARK7 expressed in Escherichia coli BL21(DE3)Rosetta2 cells at 5 uM measured after 1 hr by coomassie staining based analysis. A digest of the protocol: as §1
Test [18] has the same target. In words: Inhibition of PARK7 in human HEK293T cells assessed as reduction in JQ-92 labelled PARK7 band intensity at 0.1 to 50 uM incubated for 1 hr followed by incubation with JQ-92 for 30 mins by fluorescence scanning based analysis. Conditions: dose 0.1-50 µM, time 90.0 min. The class given is cell-based.
For test [19] the target is unchanged. In words: Inhibition of N-terminal GST-tagged human recombinant PARK7 expressed in Escherichia coli BL21(DE3)Rosetta2 cells using DiFMUAc as substrate at 12.5 to 100 uM preincubated with enzyme for 1 hr followed by substrate addition and measured for 1 hr by DiFMUAc assay based fluorescence analysis. Particulars: dose 12.5-100 µM, time 2.0 hrs. A digest of the protocol:
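PARK7 GST fusion was expressed in E. coli BL21(DE3) Rosetta2, purified on glutathione beads, cut with 3C protease and polished by SEC. Enzyme at 0.1 μM final in PBS was preincubated with compound at 100, 37.5 or 12.5 μM final. DiFMUAc was then added at 300 μM final, and fluorescence (ex/em 350/450 nm) was monitored for 1 h. Run in triplicate.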

Test [20] shares this target. The experiment in a line: Inhibition of PARK7 in human HEK293T cells assessed as reduction in JQ-92 labelled PARK7 band intensity at 1 uM incubated for 1 hr followed by incubation with JQ-92 for 30 mins by fluorescence scanning based analysis. Particulars: time 90.0 min. The format is cell-based.

SMILES strings stand for the structures. The source made the active and inactive calls. No cut-off for these calls is given here.

Chain of Ubiquitin carboxyl-terminal hydrolase isozyme L1 (Homo sapiens) (P09936 whole entry, looked up): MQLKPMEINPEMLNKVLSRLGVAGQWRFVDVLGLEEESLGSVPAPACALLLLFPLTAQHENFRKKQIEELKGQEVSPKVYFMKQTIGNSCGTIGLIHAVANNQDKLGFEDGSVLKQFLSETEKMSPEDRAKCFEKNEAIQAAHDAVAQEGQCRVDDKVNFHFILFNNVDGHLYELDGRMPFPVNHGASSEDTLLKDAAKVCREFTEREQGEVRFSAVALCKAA

Turning to `CC[N+]1=C(/C=C/C=C/C=C2/N(CCCCCC(=O)NCCCc3cn(CC(=O)N4CCc5nc(NC(=O)[C@@H]6CCN(C#N)C6)sc5C4)nn3)c3ccc(S(=O)(=O)O)cc3C2(C)C)C(C)(C)c2cc(S(=O)(=O)[O-])ccc21`, the outcome in [1], in test [2], in test [3], in test [4], in [5] and in test [6] was Active. In addition, the outcome in [7] and in [8] was Active.
By inhibition is commonly meant the change of the read-out against control, counted positive when it falls. `N#CN1CC[C@H](C(=O)Nc2nc3c(s2)CN(C(=O)CN=[N+]=[N-])CC3)C1`: the inhibition result in test [9] and in [10] was “Active” each time.
In the case of `CN1C(=O)CC(C(=O)N2CCc3nc(NC(=O)[C@H]4CCN(C#N)C4)sc3C2)[C@@H]1c1cccnc1` (stereo partly drawn), the inhibition in test [9] worked out at 100%. For the same compound, the inhibition result in [11] is “Active”.
On to `N#CN1CC[C@@H](C(=O)Nc2nc3c(s2)CN(C(=O)CN=[N+]=[N-])CC3)C1`, for which the inhibition entry in test [12] and in test [15] was “Active” each time. Moreover, the inhibition in [13] is 100%; in test [14] it was “Dde”; in test [11], 100%.
Consider `N#CN1CC[C@@H](C(=O)Nc2nc3c(s2)CN(C(=O)Cn2cc(CCCNC(=O)c4ccc(-c5c6ccc(=N)cc-6oc6cc(N)ccc56)c(C(=O)O)c4)nn2)CC3)C1`, for which the outcome in test [2] and in test [4] was Active.
As to `CC1=CC(C)=[N+]2C1=C(CCCCc1cn(CC(=O)N3CCc4nc(NC(=O)[C@@H]5CCN(C#N)C5)sc4C3)nn1)c1c(C)cc(C)n1[B-]2(F)F`, the outcome in test [16] and in test [17] was Active.
With `N#CN1CC[C@H](C(=O)Nc2nc3c(s2)CN(C(=O)CCCCBr)CC3)C1`, the inhibition in [9] was determined as 100%. Also, in [11], the inhibition result was “Active”.
Turning to `CCC(C)c1ccc(NC(=O)CCl)cc1` (stereo not drawn), the inhibition entry in test [18] and in test [19] was “Active” each time.
As for `N#CN1CC[C@H](C(=O)Nc2nc3c(s2)CN(C(=O)Cc2ccncc2)CC3)C1`, in test [9], the inhibition is 100%. Moreover, the inhibition result in test [11] is “Active”.
Turning to `N#CN1CC[C@H](C(=O)Nc2ncc(N3CCOCC3)s2)C1`, in [10], the inhibition result is “Active”.
As to `O=c1ccc(NS(=O)(=O)c2cccc(S(=O)(=O)F)c2)c[nH]1`, the inhibition result in [18] and in test [19] was “Active” throughout. The inhibition in test [20] is 100%.
Take `O=C(O)c1csc(C(=O)CCl)c1`: the inhibition result in [18] and in test [19] was “Active” each time.

Source of the values: ChEMBL document CHEMBL5104184, “Chemical Toolkit for PARK7: Potent, Selective, and High-Throughput” (J Med Chem, 2022).
